Assay results as given in ChEMBL document CHEMBL1143122, “Novel analogs of D-e-MAPP and B13. Part 1: synthesis and evaluation as potential anticancer agents” (Bioorg Med Chem, 2008).

Experiments:
LOX IMVI = experiment: Antiproliferative activity against human LOXIMVI cells after 48 hrs; format: functional
Summary of the method: (§1)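 NCI 60-cell screen. Cells were grown in RPMI 1640 with 5% FBS and 2 mM L-glutamine, then plated at 5,000–40,000 cells/well according to doubling time and preincubated for 24 h at 37 °C in 5% CO2. Compounds were dissolved in DMSO at 400× the top final concentration and tested at five 10-fold dilutions from 10−4 to 10−8 M for 48 h. Growth was read spectrophotometrically; GI50 is 50% net protein reduction.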

Malme-3M = experiment: Antiproliferative activity against human MALME3M cells after 48 hrs; format: functional; summary of the method: as §1
M14 = experiment: Antiproliferative activity against human M14 cells after 48 hrs; format: functional; details: M14, 48 h; summary of the method: as §1
SK-MEL-2 = experiment: Antiproliferative activity against human SKMEL2 cells after 48 hrs; format: functional; details: SK-MEL-2, 48 h; summary of the method: as §1
SK-MEL-28 = experiment: Antiproliferative activity against human SKMEL28 cells after 48 hrs; format: functional; details: SK-MEL-28, 48 h; summary of the method: as §1
UACC-257 = experiment: Antiproliferative activity against human UACC257 cells after 48 hrs; format: functional; details: UACC-257, 48 h
Summary of the method: (§2)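 NCI 60-cell-line screen. Lines grown in RPMI 1640 with 5% fetal bovine serum and 2 mM L-glutamine, plated at 5,000–40,000 cells/well according to doubling time, left 24 h at 37 °C in 5% CO2. Drug stocks in DMSO at 400-fold the top final concentration. Five 10-fold dilutions, 10−4 to 10−8 M, incubated 48 h. Growth read spectrophotometrically as net protein; GI50 taken as 50% reduction.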

UACC-62 = experiment: Antiproliferative activity against human UACC62 cells after 48 hrs; format: functional; details: UACC-62, 48 h; summary of the method: as §2
OVCAR-3 = experiment: Antiproliferative activity against human OVCAR-3 cells after 48 hrs; format: functional; details: OVCAR-3, 48 h; summary of the method: as §1
OVCAR-4 = experiment: Antiproliferative activity against human OVCAR4 cells after 48 hrs; format: functional; details: OVCAR-4, 48 h; summary of the method: as §1
OVCAR-5 = experiment: Antiproliferative activity against human OVCAR5 cells after 48 hrs; format: functional; details: OVCAR-5, 48 h; summary of the method: as §1
OVCAR-8 = experiment: Antiproliferative activity against human OVCAR8 cells after 48 hrs; format: functional; details: OVCAR-8, 48 h; summary of the method: as §1
A498 = experiment: Antiproliferative activity against human A498 cells after 48 hrs; format: functional; details: A498, 48 h; summary of the method: as §1
ACHN = experiment: Antiproliferative activity against human ACHN cells after 48 hrs; format: functional; summary of the method: as §1
RXF 393 = experiment: Antiproliferative activity against human RXF393 cells after 48 hrs; format: functional; details: RXF 393, 48 h; summary of the method: as §1
MDA-MB-231 = experiment: Antiproliferative activity against human MDA-MB-231 cells after 48 hrs; format: functional; details: MDA-MB-231, 48 h; summary of the method: as §1
MDA-MB-435 = experiment: Antiproliferative activity against human MDA-MB-435 cells after 48 hrs; format: functional; details: Homo sapiens, MDA-MB-435, 48 h; summary of the method: as §1
HOP-92 = experiment: Antiproliferative activity against human HOP92 cells after 48 hrs; format: functional; details: HOP-92, 48 h; summary of the method: as §1
NCI-H522 = experiment: Antiproliferative activity against human NCI-H522 cells after 48 hrs; format: functional; details: NCI-H522, 48 h; summary of the method: as §1
HCT-116 = experiment: Antiproliferative activity against human HCT116 cells after 48 hrs; format: functional; details: HCT-116, 48 h; summary of the method: as §1
HCT-15 = experiment: Antiproliferative activity against human HCT15 cells after 48 hrs; format: functional; details: Homo sapiens, HCT-15, 48 h; summary of the method: as §1
KM12 = experiment: Antiproliferative activity against human KM12 cells after 48 hrs; format: functional; details: Homo sapiens, KM12, 48 h; summary of the method: as §1
SF-539 = experiment: Antiproliferative activity against human SF539 cells after 48 hrs; format: functional; details: SF-539, 48 h; summary of the method: as §1
SNB-19 = experiment: Antiproliferative activity against human SNB19 cells after 48 hrs; format: functional; details: SNB-19, 48 h; summary of the method: as §1
MCF7 = experiment: Antiproliferative activity against human MCF7 cells after 48 hrs; format: functional, cell-based; details: MCF7, 48 h
[1] = Antiproliferative activity against human HL60(TB) cells after 48 hrs; format: functional, HL-60(TB); details: HL-60, 48 h
Summary of the method: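 NCI 60-line panel screen: cells grown in RPMI 1640 with 5% fetal bovine serum and 2 mM L-glutamine, plated at 5,000–40,000 cells/well by doubling time, and preincubated 24 h at 37 °C in 5% CO2. Drugs were solubilised in DMSO at 400-fold the final maximum and tested at five 10-fold dilutions from 10−4 to 10−8 M for 48 h. Net protein was read spectrophotometrically, and the concentration giving 50% reduction was reported as log10 GI50.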

K562 = experiment: Antiproliferative activity against human K562 cells after 48 hrs; format: functional; details: K562, 48 h; summary of the method: as §1
MOLT-4 = experiment: Antiproliferative activity against human MOLT4 cells after 48 hrs; format: functional; details: MOLT-4, 48 h; summary of the method: as §1
RPMI-8226 = experiment: Antiproliferative activity against human RPMI8226 cells after 48 hrs; format: functional; details: RPMI-8226, 48 h; summary of the method: as §1
A549 = experiment: Antiproliferative activity against human A549 cells after 48 hrs; format: functional; details: A549, 48 h; summary of the method: as §1
[2] = read-out: Log LC50 (the source's name) (converted)

In the case of CCCCCCCCCCCCCCN[C@H](CO)[C@H](O)c1ccc([N+](=O)[O-])cc1.Cl, the GI50 (LOX IMVI) is reported as 1.74 µM, the LC50 (LOX IMVI) is reported as 6.03 µM and the TGI (LOX IMVI; read-out: Log TGI (converted)) is reported as 3.24 µM. It also gave a GI50 (Malme-3M) of 2.45 µM, an LC50 (Malme-3M) of 9.55 µM and a TGI (Malme-3M; read-out: Log TGI (converted)) of 4.9 µM. The GI50 (M14) was 2.04 µM, the LC50 (M14) was 6.92 µM and the TGI (M14; read-out: Log TGI (converted)) was 3.72 µM. The GI50 (SK-MEL-2) was 3.31 µM, the LC50 (SK-MEL-2) was > 100 µM and the TGI (SK-MEL-2; read-out: Log TGI (converted)) was 8.13 µM. It also gave a GI50 (SK-MEL-28) of 1.91 µM, an LC50 (SK-MEL-28) of 6.03 µM and a TGI (SK-MEL-28; read-out: Log TGI (converted)) of 3.39 µM. The GI50 (UACC-257) was 4.27 µM, the CC50 (UACC-257; [2]) was 93.3 µM and the TGI (UACC-257; read-out: Log TGI (converted)) was 20.9 µM. It also gave a GI50 (UACC-62) of 6.46 µM, an LC50 (UACC-62) of 75.9 µM and a TGI (UACC-62; read-out: Log TGI (converted)) of 24 µM. For the same compound, the GI50 (OVCAR-3) was 8.13 µM, the LC50 (OVCAR-3) was 100 µM and the TGI (OVCAR-3; read-out: Log TGI (converted)) was 30.9 µM. It also gave a GI50 (OVCAR-4) of 1.91 µM, an LC50 (OVCAR-4) of 6.76 µM and a TGI (OVCAR-4; read-out: Log TGI (converted)) of 3.55 µM. For the same compound, the GI50 (OVCAR-5) was 3.72 µM, the CC50 (OVCAR-5; [2]) was 72.4 µM and the TGI (OVCAR-5; read-out: Log TGI (converted)) was 14.1 µM. The GI50 (OVCAR-8) was 2.29 µM, the CC50 (OVCAR-8; [2]) was > 100 µM and the TGI (OVCAR-8; read-out: Log TGI (converted)) was 5.62 µM. For the same compound, the GI50 (A498) was 6.76 µM, the CC50 (A498; [2]) was 93.3 µM and the TGI (A498; read-out: Log TGI (converted)) was 26.9 µM. For the same compound, the GI50 (ACHN) was 1.86 µM, the CC50 (ACHN; [2]) was 6.17 µM and the TGI (ACHN; read-out: Log TGI (converted)) was 3.39 µM. For the same compound, the GI50 (RXF 393) was 1.82 µM, the CC50 (RXF 393; [2]) was 8.32 µM and the TGI (RXF 393; read-out: Log TGI (converted)) was 3.89 µM. The GI50 (MDA-MB-231) was 2 µM, the LC50 (50% lethal concentration) (MDA-MB-231) was 7.76 µM and the TGI (MDA-MB-231; read-out: Log TGI (converted)) was 3.89 µM. It also gave a GI50 (MDA-MB-435) of 1.91 µM, an LC50 (MDA-MB-435) of 5.75 µM and a TGI (MDA-MB-435; read-out: Log TGI (converted)) of 3.31 µM. The GI50 (HOP-92) was 1.26 µM, the LC50 (HOP-92) was 6.17 µM and the TGI (HOP-92; read-out: Log TGI (converted)) was 2.75 µM. The GI50 (NCI-H522) was 2 µM, the TGI (NCI-H522; read-out: Log TGI (converted)) was 3.98 µM and the GI50 (HCT-116) was 1.95 µM. For the same compound, the LC50 (HCT-116) was 6.17 µM, the TGI (HCT-116; read-out: Log TGI (converted)) was 3.47 µM and the GI50 (HCT-15) was 1.86 µM. For the same compound, the TGI (HCT-15; read-out: Log TGI (converted)) was 3.47 µM, the GI50 (KM12) was 1.86 µM and the CC50 (KM12; [2]) was 6.17 µM. For the same compound, the TGI (KM12; read-out: Log TGI (converted)) was 3.39 µM, the GI50 (SF-539) was 1.66 µM and the LC50 (SF-539) was 6.03 µM. The TGI (SF-539; read-out: Log TGI (converted)) was 3.16 µM, the GI50 (SNB-19) was 1.74 µM and the TGI (SNB-19; read-out: Log TGI (converted)) was 3.55 µM. The GI50 (MCF7) was 1.91 µM, the TGI (MCF7; read-out: Log TGI (converted)) was 3.47 µM and the GI50 [1] was 2.04 µM. For the same compound, the LC50 [1] was 15.1 µM, the TGI ([1]; read-out: Log TGI (converted)) was 4.79 µM and the GI50 (K562) was 1.86 µM. It also gave an LC50 (K562) of 7.76 µM, a TGI (K562; read-out: Log TGI (converted)) of 3.8 µM and a GI50 (MOLT-4) of 1.62 µM. The LC50 (MOLT-4) was 7.59 µM, the TGI (MOLT-4; read-out: Log TGI (converted)) was 3.55 µM and the GI50 (RPMI-8226) was 2.19 µM. For the same compound, the CC50 (RPMI-8226; [2]) was > 100 µM, the TGI (RPMI-8226; read-out: Log TGI (converted)) was 4.68 µM and the GI50 (A549) was 3.55 µM. For the same compound, the CC50 (A549; [2]) was > 100 µM and the TGI (A549; read-out: Log TGI (converted)) was 19.5 µM.
